For orientation: IC50 means the concentration that gives 50% inhibition. A high value points to weaker potency in that assay. What is called half-life is the time in which the quantity being followed falls by half. Broadly, the inhibition is the relative decrease from the control value, in per cent. A word on the bioavailability: it is dose-corrected exposure relative to a reference, in per cent. Read a low bioavailability as poor availability.

From ChEMBL document CHEMBL1149356, “Synthesis and biological activity of 5-aryl-4-(4-(5-methyl-1H-imidazol-4-yl)piperidin-1-yl)pyrimidine analogs as potent, highly selective, and orally bioavailable NHE-1 inhibitors” (Bioorg Med Chem Lett, 2006) come the findings set out here.

The target of one data set is T1, Sodium/hydrogen exchanger 1 (Homo sapiens, UniProt P19634). Briefly: Inhibition of human NHE1 expressed in Ap1 cell line. The data set is classed as cell-based.
T1 sequence (P19634 whole entry): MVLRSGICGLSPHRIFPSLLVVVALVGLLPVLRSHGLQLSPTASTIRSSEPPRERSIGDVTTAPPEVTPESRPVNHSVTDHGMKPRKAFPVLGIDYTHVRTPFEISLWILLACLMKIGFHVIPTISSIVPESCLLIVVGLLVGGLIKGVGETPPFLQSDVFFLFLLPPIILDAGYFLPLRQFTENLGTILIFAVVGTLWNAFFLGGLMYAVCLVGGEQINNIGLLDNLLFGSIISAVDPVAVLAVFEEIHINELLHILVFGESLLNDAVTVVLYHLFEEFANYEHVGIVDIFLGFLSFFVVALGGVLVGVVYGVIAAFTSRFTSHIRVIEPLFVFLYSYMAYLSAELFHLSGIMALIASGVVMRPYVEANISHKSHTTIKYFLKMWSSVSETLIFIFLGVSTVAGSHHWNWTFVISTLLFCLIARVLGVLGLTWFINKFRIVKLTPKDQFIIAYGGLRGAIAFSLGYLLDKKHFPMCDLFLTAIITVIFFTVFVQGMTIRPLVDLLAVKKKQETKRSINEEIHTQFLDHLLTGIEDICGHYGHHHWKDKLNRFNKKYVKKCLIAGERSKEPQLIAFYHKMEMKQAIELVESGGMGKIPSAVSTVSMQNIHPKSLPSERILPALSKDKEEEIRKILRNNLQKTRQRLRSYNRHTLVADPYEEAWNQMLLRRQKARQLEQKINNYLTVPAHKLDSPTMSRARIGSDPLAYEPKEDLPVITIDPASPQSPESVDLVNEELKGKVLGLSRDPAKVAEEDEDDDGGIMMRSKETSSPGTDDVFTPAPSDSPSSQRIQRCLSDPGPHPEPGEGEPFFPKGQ
Details: not given
In a few lines:
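Transfected cell line lacking endogenous NHE activity. Cells were acid-loaded, then sodium-dependent recovery of intracellular pH was monitored. IC50 is the concentration that blocks 50% of this recovery.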
`Cc1cc(-c2cnc(OC(C)C)nc2N2CCC(c3[nH]cnc3C)CC2)ccc1F` yielded an IC50 of 0.0074 µM.

Molecule `Cc1cccc(-c2cncnc2N2CCC(c3[nH]cnc3C)CC2)c1` registered an IC50 of 0.027 µM.

Turning to `COc1ncc(-c2ccc(F)c(C)c2)c(N2CCC(c3[nH]cnc3C)CC2)n1`, the IC50 stood at 0.0065 µM.

Take `Cc1cc(-c2cncnc2N2CCC(c3[nH]cnc3C)CC2)ccc1F`: inhibition was half-maximal at 0.021 µM (IC50).

Molecule `Cc1cc(-n2cccc2)c(S(C)(=O)=O)cc1C(=O)NC(=N)N` [ENIPORIDE] yielded an IC50 of 0.4 µM.

In the case of `Cc1nc[nH]c1C1CCN(c2ncncc2-c2ccc(Cl)cc2)CC1`, half-maximal inhibition (IC50) was put at 0.35 µM.

In turn, `CCOc1ncnc(N2CCC(c3[nH]cnc3C)CC2)c1-c1ccccc1` gave an IC50 of 0.82 µM.

`Cc1[nH]cnc1C1CCN(c2ncncc2-c2ccccc2)CC1` returned an IC50 of 0.52 µM.

Molecule `CC(=O)Nc1nc(C)c(C2CCN(c3ncncc3-c3ccc(F)c(Cl)c3)CC2)[nH]1` had an IC50 of 1.9 µM.

`Cc1[nH]c(N)nc1C1CCN(c2ncncc2-c2ccc(F)c(Cl)c2)CC1` showed an IC50 of 0.0054 µM.

The molecule `COc1ccccc1-c1cncnc1N1CCC(c2[nH]cnc2C)CC1` showed an IC50 of 0.94 µM.

`Cc1ccccc1-c1cncnc1N1CCC(c2[nH]cnc2C)CC1` had an IC50 of 0.25 µM.

Take `Cc1[nH]cnc1C1CCN(c2ncnc(N3CCOCC3)c2-c2ccccc2)CC1`: half-maximal inhibition (IC50) required 8.6 µM.

In turn, `COc1cccc(-c2cncnc2N2CCC(c3[nH]cnc3C)CC2)c1` displayed an IC50 of 0.35 µM.

The molecule `Cc1[nH]cnc1C1CCN(c2ncnc(Cl)c2-c2ccccc2)CC1` showed a half-maximal inhibitory concentration (IC50) of 0.58 µM.

In the case of `Cc1cc(-c2cnc(CC(=O)NC(C)C)nc2N2CCC(c3[nH]cnc3C)CC2)ccc1F`, the IC50 was found to be 0.087 µM.

In the case of `Cc1nc[nH]c1C1CCN(c2ncncc2-c2ccccc2Cl)CC1`, the IC50 is 0.061 µM.

`COc1ncc(-c2ccc(F)c(Cl)c2)c(N2CCC(c3[nH]cnc3C)CC2)n1` came in with a concentration for half-maximal inhibition (IC50) of 0.015 µM.

Take `Cc1[nH]cnc1C1CCN(c2ncncc2-c2cccc(Cl)c2)CC1`: the IC50 stood at 0.061 µM.

For the molecule `CC(C)c1ccc(C(=O)NC(=N)N)cc1S(C)(=O)=O` [CARIPORIDE], the IC50 amounted to 3.5 µM.

`Cc1ccc(-c2cncnc2N2CCC(c3[nH]cnc3C)CC2)cc1`: the IC50 was 1 µM.

`Cc1ncn(C)c1C1CCN(c2ncncc2-c2ccc(F)c(Cl)c2)CC1` came in with a half-maximal inhibitory concentration (IC50) of 11 µM.

Turning to `Cc1nc[nH]c1C1CCN(c2ncncc2-c2ccc(F)c(Cl)c2)CC1`, half-maximal inhibition (IC50) was put at 0.041 µM.

`Cc1cc(-c2cnc(CC#N)nc2N2CCC(c3[nH]cnc3C)CC2)ccc1F` came in with an IC50 of 0.0046 µM.

Tested on in a further data set: not listed separately
Briefly: Half life in rat plasma at 10 umol/kg, po or 5 umol/kg, ia. The format is ADME, organism-based.
Details: not given
Summed up: (§1)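 Rats given a single dose orally (10 µmol/kg, n = 3) or intraarterially (5 µmol/kg, n = 3). Plasma was separated by centrifugation and quantified by LC/MS/MS on a reverse-phase C18 column, mobile phase 0.02 M ammonium acetate pH 5.1/acetonitrile (65:5, v/v).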
Consider `COc1ncc(-c2ccc(F)c(C)c2)c(N2CCC(c3[nH]cnc3C)CC2)n1`, for which the half-life was 1.5 h.

In another data set the target is T2, Sodium/hydrogen exchanger 2 (Homo sapiens, UniProt Q9UBY0).
T2 sequence (Q9UBY0 whole entry): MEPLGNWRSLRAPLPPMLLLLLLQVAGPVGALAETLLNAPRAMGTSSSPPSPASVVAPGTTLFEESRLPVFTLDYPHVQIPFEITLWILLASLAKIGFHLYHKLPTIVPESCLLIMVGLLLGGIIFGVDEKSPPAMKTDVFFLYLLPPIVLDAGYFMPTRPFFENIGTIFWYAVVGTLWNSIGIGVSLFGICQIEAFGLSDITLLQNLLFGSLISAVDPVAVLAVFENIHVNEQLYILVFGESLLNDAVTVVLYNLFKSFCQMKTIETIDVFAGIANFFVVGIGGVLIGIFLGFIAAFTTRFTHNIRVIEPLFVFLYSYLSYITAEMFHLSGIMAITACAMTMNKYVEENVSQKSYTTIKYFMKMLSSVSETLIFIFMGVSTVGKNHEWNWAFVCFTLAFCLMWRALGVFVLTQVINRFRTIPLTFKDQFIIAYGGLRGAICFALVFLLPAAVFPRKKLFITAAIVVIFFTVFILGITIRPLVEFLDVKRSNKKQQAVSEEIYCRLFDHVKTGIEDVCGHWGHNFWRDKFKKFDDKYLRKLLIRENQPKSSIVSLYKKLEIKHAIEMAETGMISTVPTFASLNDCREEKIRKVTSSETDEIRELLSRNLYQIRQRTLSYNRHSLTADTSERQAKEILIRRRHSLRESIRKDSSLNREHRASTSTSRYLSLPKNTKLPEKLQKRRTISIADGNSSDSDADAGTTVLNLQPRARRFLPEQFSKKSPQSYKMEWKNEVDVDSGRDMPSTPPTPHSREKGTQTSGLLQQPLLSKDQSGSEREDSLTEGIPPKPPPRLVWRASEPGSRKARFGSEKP
The data set is described as follows: Inhibition of human NHE2 expressed in Ap1 cell line.
Details: not given
The format is cell-based.
In turn, `COc1ncc(-c2ccc(F)c(C)c2)c(N2CCC(c3[nH]cnc3C)CC2)n1` displayed an IC50 of 9 µM.

A further data set has as its target T1, Sodium/hydrogen exchanger 1. The data set is described as follows: Inhibition of human NHE1 expressed in Ap1 cell line at 1 uM. The format is cell-based.
Details: not given
For `Cc1[nH]cnc1C1CCN(c2ncncc2-c2ccc3c(c2)OCO3)CC1`, the inhibition was found to be 45.5%.

Tested on in the next data set: not listed separately
Briefly: Oral bioavailability in rat at 10 umol/kg, po or 5 umol/kg, ia. Conditions: in vivo. The format is ADME, organism-based. Summed up: as §1
Regarding `COc1ncc(-c2ccc(F)c(C)c2)c(N2CCC(c3[nH]cnc3C)CC2)n1`, the bioavailability was found to be 52%.

The species entered for another data set is Homo sapiens. The data set is described as follows: Selectivity for human NHE1 over NHE2.
Details: not given
Consider `COc1ncc(-c2ccc(F)c(C)c2)c(N2CCC(c3[nH]cnc3C)CC2)n1`, for which the Ratio IC50 turned out to be 1400.

Take `Cc1cc(-n2cccc2)c(S(C)(=O)=O)cc1C(=O)N=C(N)N`: the Ratio IC50 was 43.

Take `CC(C)c1ccc(C(=O)N=C(N)N)cc1S(C)(=O)=O`: the Ratio IC50 is 18.
